Converted amounts (≈) assume the structure as drawn.
How the values were obtained:
[1] = test system: Klebsiella pneumoniae; experiment: Antimicrobial activity against CTX-M-2 producing Klebsiella pneumoniae with PFGE pulsotype A by Etest; type: functional
In short: (§1)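 Clinical K. pneumoniae isolates from a neonatal ICU outbreak near São Paulo were typed by XbaI PFGE using Tenover criteria. Cultures were grown in LB broth at 37°C. Etest MICs followed the manufacturer's instructions, with cefotaxime and ceftazidime each tested with and without clavulanic acid.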

[2] = test system: Klebsiella pneumoniae; experiment: Antimicrobial activity against CTX-M-2 producing Klebsiella pneumoniae with PFGE pulsotype B by Etest; type: functional; in short: as §1
[3] = test system: Klebsiella pneumoniae; experiment: Antimicrobial activity against CTX-M-59 producing Klebsiella pneumoniae with PFGE pulsotype C by Etest; type: functional
[4] = test system: Klebsiella pneumoniae; experiment: Antimicrobial activity against SHV-5 producing Klebsiella pneumoniae with PFGE pulsotype D by Etest; type: functional; in short: as §1
[5] = test system: Klebsiella pneumoniae; experiment: Antimicrobial activity against CTX-M-59 producing Klebsiella pneumoniae with PFGE pulsotype E by Etest; type: functional
[6] = test system: Klebsiella pneumoniae; experiment: Antimicrobial activity against CTX-M-2 producing Klebsiella pneumoniae with PFGE pulsotype F by Etest; type: functional
[7] = test system: Klebsiella pneumoniae; experiment: Antimicrobial activity against CTX-M-59 producing Klebsiella pneumoniae with PFGE pulsotype G by Etest; type: functional; in short: as §1
[8] = test system: Klebsiella pneumoniae; experiment: Antimicrobial activity against CTX-M-2 producing Klebsiella pneumoniae with PFGE pulsotype H by Etest; type: functional; in short: as §1
[9] = test system: Klebsiella pneumoniae; experiment: Antimicrobial activity against CTX-M-2 producing Klebsiella pneumoniae with PFGE pulsotype I by Etest; type: functional
[10] = test system: Klebsiella pneumoniae; experiment: Antimicrobial activity against CTX-M-2 producing Klebsiella pneumoniae with PFGE pulsotype J by Etest; type: functional
[11] = test system: Escherichia coli; experiment: Antimicrobial activity against Escherichia coli str. K-12 substr. DH10B harboring plasmid CTX-M-2; type: functional; conditions: K-12 DH10B
In short: (§2)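 blaCTX-M PCR products were cut with XbaI/BamHI and cloned into pBC-SK(−), then electroporated into E. coli DH10B. Transformants were selected on LB agar with ampicillin 50 μg/ml and chloramphenicol 30 μg/ml, and sequences were confirmed. These clones were used for β-lactam MICs, with and without clavulanic acid.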

[12] = test system: Escherichia coli; experiment: Antimicrobial activity against Escherichia coli str. K-12 substr. DH10B harboring plasmid CTX-M-2 in presence of clavulanic acid; type: functional; conditions: K-12 DH10B; in short: as §2
[13] = test system: Escherichia coli; experiment: Antimicrobial activity against Escherichia coli str. K-12 substr. DH10B harboring plasmid CTX-M-59; type: functional; conditions: K-12 DH10B; in short: as §2
[14] = test system: Escherichia coli; experiment: Antimicrobial activity against Escherichia coli str. K-12 substr. DH10B harboring plasmid CTX-M-59 in presence of clavulanic acid; type: functional; conditions: K-12 DH10B; in short: as §2
[15] = test system: Klebsiella pneumoniae; experiment: Antimicrobial activity against SHV-5 producing Klebsiella pneumoniae transconjugants/transformants with PFGE pulsotype D by Etest; type: functional
In short: (§3)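 The recipient was E. coli XL1-Blue Rifr NAr. Plasmids moved by broth mating, with transconjugants selected on LB agar containing ampicillin, rifampin and nalidixic acid, each at 50 μg/ml. Where mating failed, alkaline-lysis plasmid extracts were electroporated and selected on ampicillin 50 μg/ml. β-lactam MICs were read by Etest, with and without clavulanic acid.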

[16] = test system: Klebsiella pneumoniae; experiment: Antimicrobial activity against CTX-M-2 and TEM-1 producing Klebsiella pneumoniae transconjugants/transformants with PFGE pulsotype B by Etest in presence of clavulanic acid; type: functional; in short: as §3
[17] = test system: Klebsiella pneumoniae; experiment: Antimicrobial activity against CTX-M-59 and TEM-1 producing Klebsiella pneumoniae transconjugants/transformants with PFGE pulsotype C by Etest in presence of clavulanic acid; type: functional; in short: as §3
[18] = test system: Klebsiella pneumoniae; experiment: Antimicrobial activity against SHV-5 producing Klebsiella pneumoniae transconjugants/transformants with PFGE pulsotype D by Etest in presence of clavulanic acid; type: functional; in short: as §3
[19] = test system: Klebsiella pneumoniae; experiment: Antimicrobial activity against CTX-M-59 and TEM-1 producing Klebsiella pneumoniae transconjugants/transformants with PFGE pulsotype E by Etest in presence of clavulanic acid; type: functional; in short: as §3
[20] = test system: Klebsiella pneumoniae; experiment: Antimicrobial activity against CTX-M-2 and TEM-1 producing Klebsiella pneumoniae transconjugants/transformants with PFGE pulsotype F by Etest in presence of clavulanic acid; type: functional; in short: as §3
[21] = test system: Klebsiella pneumoniae; experiment: Antimicrobial activity against CTX-M-59 and TEM-1 producing Klebsiella pneumoniae transconjugants/transformants with PFGE pulsotype G by Etest in presence of clavulanic acid; type: functional; in short: as §3
[22] = test system: Klebsiella pneumoniae; experiment: Antimicrobial activity against CTX-M-2 and TEM-1 producing Klebsiella pneumoniae transconjugants/transformants with PFGE pulsotype H by Etest in presence of clavulanic acid; type: functional
[23] = test system: Klebsiella pneumoniae; experiment: Antimicrobial activity against CTX-M-2 and TEM-1 producing Klebsiella pneumoniae transconjugants/transformants with PFGE pulsotype I by Etest in presence of clavulanic acid; type: functional; in short: as §3
[24] = test system: Klebsiella pneumoniae; experiment: Antimicrobial activity against CTX-M-2 and TEM-1 producing Klebsiella pneumoniae transconjugants/transformants with PFGE pulsotype J by Etest in presence of clavulanic acid; type: functional; in short: as §3
[25] = test system: Klebsiella pneumoniae; experiment: Antimicrobial activity against CTX-M-2 producing Klebsiella pneumoniae with PFGE pulsotype A by Etest in presence of clavulanic acid; type: functional; in short: as §1
[26] = test system: Klebsiella pneumoniae; experiment: Antimicrobial activity against CTX-M-2 producing Klebsiella pneumoniae with PFGE pulsotype B by Etest in presence of clavulanic acid; type: functional; in short: as §1
[27] = test system: Klebsiella pneumoniae; experiment: Antimicrobial activity against CTX-M-59 producing Klebsiella pneumoniae with PFGE pulsotype C by Etest in presence of clavulanic acid; type: functional; in short: as §1
[28] = test system: Klebsiella pneumoniae; experiment: Antimicrobial activity against SHV-5 producing Klebsiella pneumoniae with PFGE pulsotype D by Etest in presence of clavulanic acid; type: functional
[29] = test system: Klebsiella pneumoniae; experiment: Antimicrobial activity against CTX-M-59 producing Klebsiella pneumoniae with PFGE pulsotype E by Etest in presence of clavulanic acid; type: functional
In short: (§4)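 MICs were determined by Etest strips following the manufacturer's instructions, using cefotaxime and ceftazidime each combined with clavulanic acid. The test strains were clinical NICU outbreak isolates confirmed as ESBL producers by disk diffusion. Pulsotypes were assigned by XbaI PFGE using Tenover relatedness criteria. Cultures were routinely grown in LB broth at 37°C.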

[30] = test system: Klebsiella pneumoniae; experiment: Antimicrobial activity against CTX-M-2 producing Klebsiella pneumoniae with PFGE pulsotype F by Etest in presence of clavulanic acid; type: functional; in short: as §1
[31] = test system: Klebsiella pneumoniae; experiment: Antimicrobial activity against CTX-M-59 producing Klebsiella pneumoniae with PFGE pulsotype G by Etest in presence of clavulanic acid; type: functional; in short: as §4
[32] = test system: Klebsiella pneumoniae; experiment: Antimicrobial activity against CTX-M-2 producing Klebsiella pneumoniae with PFGE pulsotype H by Etest in presence of clavulanic acid; type: functional
In short: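 Etest strips used per manufacturer's instructions to read MICs of cefotaxime and ceftazidime, each with clavulanic acid, on clinical NICU K. pneumoniae outbreak isolates. Isolates were typed by XbaI PFGE using Tenover criteria and routinely grown in LB broth at 37°C.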

[33] = test system: Klebsiella pneumoniae; experiment: Antimicrobial activity against CTX-M-2 producing Klebsiella pneumoniae with PFGE pulsotype I by Etest in presence of clavulanic acid; type: functional; in short: as §1
[34] = test system: Klebsiella pneumoniae; experiment: Antimicrobial activity against CTX-M-2 producing Klebsiella pneumoniae with PFGE pulsotype J by Etest in presence of clavulanic acid; type: functional; in short: as §1
[35] = test system: Escherichia coli; experiment: Antimicrobial activity against CTX-M-2 and TEM-1 producing Escherichia coli transconjugants/transformants with PFGE pulsotype A by Etest in presence of clavulanic acid
[36] = test system: Klebsiella pneumoniae; experiment: Antimicrobial activity against CTX-M-2 and TEM-1 producing Klebsiella pneumoniae transconjugants/transformants with PFGE pulsotype A by Etest; type: functional; in short: as §3
[37] = test system: Klebsiella pneumoniae; experiment: Antimicrobial activity against CTX-M-2 and TEM-1 producing Klebsiella pneumoniae transconjugants/transformants with PFGE pulsotype B by Etest; type: functional; in short: as §3
[38] = test system: Klebsiella pneumoniae; experiment: Antimicrobial activity against CTX-M-59 and TEM-1 producing Klebsiella pneumoniae transconjugants/transformants with PFGE pulsotype C by Etest; type: functional; in short: as §3
[39] = test system: Klebsiella pneumoniae; experiment: Antimicrobial activity against CTX-M-59 and TEM-1 producing Klebsiella pneumoniae transconjugants/transformants with PFGE pulsotype E by Etest; type: functional; in short: as §3
[40] = test system: Klebsiella pneumoniae; experiment: Antimicrobial activity against CTX-M-2 and TEM-1 producing Klebsiella pneumoniae transconjugants/transformants with PFGE pulsotype F by Etest; type: functional; in short: as §3
[41] = test system: Klebsiella pneumoniae; experiment: Antimicrobial activity against CTX-M-59 and TEM-1 producing Klebsiella pneumoniae transconjugants/transformants with PFGE pulsotype G by Etest; type: functional; in short: as §3
[42] = test system: Klebsiella pneumoniae; experiment: Antimicrobial activity against CTX-M-2 and TEM-1 producing Klebsiella pneumoniae transconjugants/transformants with PFGE pulsotype H by Etest; type: functional; in short: as §3
[43] = test system: Klebsiella pneumoniae; experiment: Antimicrobial activity against CTX-M-2 and TEM-1 producing Klebsiella pneumoniae transconjugants/transformants with PFGE pulsotype I by Etest; type: functional; in short: as §3
[44] = test system: Klebsiella pneumoniae; experiment: Antimicrobial activity against CTX-M-2 and TEM-1 producing Klebsiella pneumoniae transconjugants/transformants with PFGE pulsotype J by Etest; type: functional; in short: as §3

CO/N=C(\C(=O)N[C@@H]1C(=O)N2C(C(=O)O)=C(COC(C)=O)CS[C@H]12)c1csc(N)n1 [CEFOTAXIME]
MIC [1]: > 256 µg/mL | MIC [2]: > 256 µg/mL | MIC [3]: > 256 µg/mL | MIC [4]: 48 µg/mL (≈ 105 µM) | MIC [5]: > 256 µg/mL | MIC [6]: > 256 µg/mL | MIC [7]: > 256 µg/mL | MIC [8]: > 256 µg/mL | MIC [9]: > 256 µg/mL | MIC [10]: > 256 µg/mL | MIC [11]: 128 µg/mL (≈ 281 µM) | MIC [12]: 0.094 µg/mL | MIC [13]: 96 µg/mL (≈ 211 µM) | MIC [14]: 0.094 µg/mL | MIC [15]: 12 µg/mL (≈ 26.3 µM) | MIC [16]: 0.094 µg/mL | MIC [17]: 0.19 µg/mL | MIC [18]: 0.47 µg/mL | MIC [19]: 0.25 µg/mL | MIC [20]: 0.125 µg/mL | MIC [21]: 0.19 µg/mL | MIC [22]: 0.94 µg/mL | MIC [23]: 0.125 µg/mL | MIC [24]: 0.125 µg/mL | MIC [25]: 0.094 µg/mL | MIC [26]: 0.094 µg/mL | MIC [27]: 0.094 µg/mL | MIC [28]: 0.047 µg/mL | MIC [29]: 0.125 µg/mL | MIC [30]: 0.094 µg/mL | MIC [31]: 0.5 µg/mL | MIC [32]: 1 µg/mL | MIC [33]: 0.094 µg/mL | MIC [34]: 0.094 µg/mL | MIC [35]: 0.094 µg/mL

CC(C)(O/N=C(\C(=O)N[C@@H]1C(=O)N2C(C(=O)[O-])=C(C[n+]3ccccc3)CS[C@H]12)c1csc(N)n1)C(=O)O [CEFTAZIDIME]
MIC [1]: 6 µg/mL (≈ 11 µM) | MIC [2]: 24 µg/mL (≈ 43.9 µM) | MIC [3]: 4 µg/mL (≈ 7.32 µM) | MIC [4]: 256 µg/mL (≈ 468 µM) | MIC [5]: 8 µg/mL (≈ 14.6 µM) | MIC [6]: 8 µg/mL (≈ 14.6 µM) | MIC [7]: 12 µg/mL (≈ 22 µM) | MIC [8]: 256 µg/mL (≈ 468 µM) | MIC [9]: 4 µg/mL (≈ 7.32 µM) | MIC [10]: 6 µg/mL (≈ 11 µM) | MIC [11]: 8 µg/mL (≈ 14.6 µM) | MIC [12]: 0.38 µg/mL | MIC [13]: 8 µg/mL (≈ 14.6 µM) | MIC [14]: 0.38 µg/mL | MIC [36]: 8 µg/mL (≈ 14.6 µM) | MIC [37]: 12 µg/mL (≈ 22 µM) | MIC [38]: 8 µg/mL (≈ 14.6 µM) | MIC [15]: > 256 µg/mL | MIC [39]: 4 µg/mL (≈ 7.32 µM) | MIC [40]: 16 µg/mL (≈ 29.3 µM) | MIC [41]: 8 µg/mL (≈ 14.6 µM) | MIC [42]: 8 µg/mL (≈ 14.6 µM) | MIC [43]: 6 µg/mL (≈ 11 µM) | MIC [44]: 12 µg/mL (≈ 22 µM) | MIC [16]: 0.19 µg/mL | MIC [17]: 0.25 µg/mL | MIC [18]: 0.19 µg/mL | MIC [19]: 0.19 µg/mL | MIC [20]: 0.38 µg/mL | MIC [21]: 0.38 µg/mL | MIC [22]: 0.25 µg/mL | MIC [23]: 0.19 µg/mL | MIC [24]: 0.38 µg/mL | MIC [25]: 0.5 µg/mL | MIC [26]: 0.75 µg/mL | MIC [27]: 0.38 µg/mL | MIC [28]: 0.25 µg/mL | MIC [29]: 0.75 µg/mL | MIC [30]: 1.5 µg/mL | MIC [31]: 1 µg/mL | MIC [32]: > 4 µg/mL | MIC [33]: 0.5 µg/mL | MIC [34]: 0.75 µg/mL | MIC [35]: 0.19 µg/mL

— ChEMBL document CHEMBL1255347, “Multiclonal outbreak of Klebsiella pneumoniae producing extended-spectrum beta-lactamase CTX-M-2 and novel variant CTX-M-59 in a neonatal intensive care unit in Brazil” (2008)
